According to ChEMBL document CHEMBL1148329, “Synthesis and structure-activity studies on N-[5-(1H-imidazol-4-yl)-5,6,7,8-tetrahydro-1-naphthalenyl]methanesulfonamide, an imidazole-containing alpha(1A)-adrenoceptor agonist” (J Med Chem, 2004):

How the values were obtained:
[1] = target: T1, Alpha-1B adrenergic receptor (Rattus norvegicus) (UniProt P15823); assay: Efficacy relative to phenylephrine (PE) to constrict tissue containing the alpha-1B adrenergic receptor in rat spleen; type: functional, tissue-based
T1 sequence (whole entry): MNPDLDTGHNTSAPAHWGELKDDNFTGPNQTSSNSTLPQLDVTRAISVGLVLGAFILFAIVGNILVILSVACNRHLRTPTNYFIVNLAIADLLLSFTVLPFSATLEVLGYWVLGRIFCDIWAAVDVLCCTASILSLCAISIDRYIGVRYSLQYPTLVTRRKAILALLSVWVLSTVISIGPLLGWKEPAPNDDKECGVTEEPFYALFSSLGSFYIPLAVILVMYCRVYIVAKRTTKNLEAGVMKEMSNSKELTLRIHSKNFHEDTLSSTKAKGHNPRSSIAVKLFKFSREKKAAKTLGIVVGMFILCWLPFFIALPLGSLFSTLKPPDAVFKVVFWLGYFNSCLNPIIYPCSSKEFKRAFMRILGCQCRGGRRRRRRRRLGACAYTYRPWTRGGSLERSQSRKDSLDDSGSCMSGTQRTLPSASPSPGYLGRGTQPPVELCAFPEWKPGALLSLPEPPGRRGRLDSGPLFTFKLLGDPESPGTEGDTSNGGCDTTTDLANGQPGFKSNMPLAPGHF

[2] = target: T2, Alpha-1D adrenergic receptor (Rattus norvegicus) (UniProt P23944); assay: Functional agonism of the compounds to constrict tissue containing the alpha-1D adrenergic receptor in rat aorta; type: tissue-based
T2 sequence (whole entry): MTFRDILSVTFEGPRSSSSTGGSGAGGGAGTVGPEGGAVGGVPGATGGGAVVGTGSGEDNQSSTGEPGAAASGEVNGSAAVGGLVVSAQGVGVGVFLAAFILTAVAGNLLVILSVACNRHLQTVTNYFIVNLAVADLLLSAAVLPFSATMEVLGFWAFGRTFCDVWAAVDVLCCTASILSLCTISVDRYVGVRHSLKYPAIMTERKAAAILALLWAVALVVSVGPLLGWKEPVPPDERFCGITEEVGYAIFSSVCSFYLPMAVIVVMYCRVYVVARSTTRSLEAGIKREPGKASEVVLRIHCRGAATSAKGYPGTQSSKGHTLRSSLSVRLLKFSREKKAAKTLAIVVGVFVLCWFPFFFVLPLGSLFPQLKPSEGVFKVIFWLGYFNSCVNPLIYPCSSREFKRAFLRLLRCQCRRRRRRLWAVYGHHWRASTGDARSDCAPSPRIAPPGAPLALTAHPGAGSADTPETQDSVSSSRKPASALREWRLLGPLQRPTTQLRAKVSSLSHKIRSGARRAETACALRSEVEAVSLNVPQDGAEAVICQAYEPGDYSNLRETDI
How it was run: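 Agonist dose–response curves were run on isolated tissue: rabbit urethra for α1A, rat spleen for α1B, and rat aorta for α1D.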

[3] = target: T2, Alpha-1D adrenergic receptor (Rattus norvegicus); assay: Efficacy relative to phenylephrine (PE) constrict tissue containing the alpha-1D adrenergic receptor in rat aorta; type: functional, tissue-based
How it was run: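 α1-agonist dose–response curves in isolated tissue: rabbit urethra (α1A), rat spleen (α1B), rat aorta (α1D). Agonist potency and efficacy read from the concentration–response curves.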

[4] = target: T3, Alpha-1A adrenergic receptor (Rattus norvegicus, UniProt P43140); assay: In vitro binding affinity towards alpha-1A adrenergic receptor of rat submaxillary gland in radioligand binding assay
T3 sequence (P43140 whole entry): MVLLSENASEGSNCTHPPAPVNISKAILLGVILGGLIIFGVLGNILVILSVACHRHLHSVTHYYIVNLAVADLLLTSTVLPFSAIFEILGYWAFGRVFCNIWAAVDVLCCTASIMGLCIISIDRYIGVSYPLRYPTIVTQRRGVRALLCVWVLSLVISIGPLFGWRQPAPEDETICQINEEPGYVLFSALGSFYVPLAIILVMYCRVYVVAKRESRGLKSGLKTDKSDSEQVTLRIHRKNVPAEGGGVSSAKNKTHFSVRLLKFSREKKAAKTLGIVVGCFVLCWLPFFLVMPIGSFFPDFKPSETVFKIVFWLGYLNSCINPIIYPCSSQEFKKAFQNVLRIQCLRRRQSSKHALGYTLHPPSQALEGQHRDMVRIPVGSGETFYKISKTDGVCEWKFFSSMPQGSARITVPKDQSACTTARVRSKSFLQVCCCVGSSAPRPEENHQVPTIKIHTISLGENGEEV
How it was run: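 Radioligand binding at α1 subtypes: α1A from rat submaxillary gland, α1B hamster clone, α1D rat clone. Run essentially per an earlier method.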

[5] = Selectivity is ratio of efficacy of alpha-1B to that of alpha1A adrenoceptor; type: functional
[6] = Selectivity is ratio of efficacy of Alpha-1D to that of alpha-1A adrenoceptor; type: functional
[7] = target: T4, Alpha-2A adrenergic receptor (Rattus norvegicus) (UniProt P22909); conditions: Vas deferens
T4 sequence (whole entry): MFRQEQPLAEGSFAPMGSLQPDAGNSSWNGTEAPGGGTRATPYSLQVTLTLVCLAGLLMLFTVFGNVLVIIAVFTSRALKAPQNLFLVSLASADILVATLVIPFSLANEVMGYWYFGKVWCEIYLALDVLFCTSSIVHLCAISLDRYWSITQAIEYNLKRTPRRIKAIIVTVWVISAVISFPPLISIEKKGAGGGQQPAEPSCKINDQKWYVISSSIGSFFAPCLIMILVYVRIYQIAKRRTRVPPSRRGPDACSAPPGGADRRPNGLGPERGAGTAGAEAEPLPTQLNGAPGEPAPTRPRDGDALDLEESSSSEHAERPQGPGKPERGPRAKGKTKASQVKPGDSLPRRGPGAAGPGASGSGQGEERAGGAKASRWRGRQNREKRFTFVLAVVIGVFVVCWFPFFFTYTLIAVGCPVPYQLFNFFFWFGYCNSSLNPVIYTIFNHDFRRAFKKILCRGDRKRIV

With `CN(c1cccc2c1CCCC2c1c[nH]cn1)S(C)(=O)=O` (configuration not stated) the Efficacy [1] was 21.

Work on `CC(N)C(O)c1ccccc1` (configuration not stated) [PHENYLPROPANOLAMINE] yielded a pD2 [2] of 4.12, an Efficacy [3] of 91% and a Ki [4] of 9.77 µM. The Selectivity [5] was 1, the Selectivity [6] was 0.2 and the pD2 [7] was 5.17.

With `O=S(=O)(CC(F)(F)F)Nc1cccc2c1CCCC2c1c[nH]cn1` (single isomer, unassigned; (+)) the “Log Ki” value [4] was -6.91.

Compound `COc1ccc(OC)c(C(O)CN)c1` (configuration not stated) [DESGLYMIDODRINE] has a pD2 [2] of 5.73, an Efficacy [3] of 68% and a Selectivity [5] of 12. It also gave a Selectivity [6] of 1.
